Source: PubChem BioAssay (Broad Institute)
Hits are enriched below; roughly 3.1% of the tested compounds scored in any of these assays.
EWS-Fli inh: inhibitors of EWS/Fli oncoprotein transcriptional activity. A673 NR0B1-luciferase reporter, viability-normalised. inhibition, % at 12.6 µM. hit rate 0.67% among 350,000;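 active = mean inhibition of at least 50% after viability correction, with every replicate also passing that limit; inconclusive = mean reaches 50% but only one of two replicates passes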;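 note: firefly luciferase signal divided by Alamar Blue viability fluorescence both relative to DMSO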
FGF22 binding: FGF22 (human) thermal shift binding | Q9HCT0 | recombinant FGF22 thermal shift, SYPRO orange fluorescence; percent of sucrose octasulfate shift, DMSO zero | activity (Tm shift, normalised), % at 9.99 µM | hit rate 1.5% among 340,000 | AID 651658;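 active = mean Tm shift, scaled 0 neutral to 100 positive control, at about 1.3% or above, every replicate too, limit read from the data; inconclusive = no clear call, values can overlap the other calls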
Target sequence (Q9HCT0 whole entry, looked up): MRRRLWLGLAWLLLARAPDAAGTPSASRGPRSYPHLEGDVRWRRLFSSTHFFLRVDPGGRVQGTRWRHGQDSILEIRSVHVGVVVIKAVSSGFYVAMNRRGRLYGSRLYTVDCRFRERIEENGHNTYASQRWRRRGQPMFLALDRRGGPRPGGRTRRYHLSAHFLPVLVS
Env fusion inh: inhibitors of HIV Env-mediated cell fusion. HeLa-JRFL Env/CEM21 cell fusion, luciferase. inhibition, % at 12.3 µM. hit rate 1.1% among 360,000;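 active = mean replicate inhibition score of at least 50 and every replicate individually at or above 50; inconclusive = only one of the two criteria met; inactive = mean below 50 and not all replicates reaching 50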;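 note: 0% = plate neutral controls and 100% = maraviroc near 300 nM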
PAX8 inh HTS: lowers PAX8-driven luciferase in RMG-I cells. RMG-I TPO-luciferase reporter, SteadyGlo, 24 h. inhibition, % at 12.6 µM. hit rate 1.2% among 360,000. AID 652154;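 active = mean replicate inhibition at least 60% with every replicate also reaching 60%; inconclusive = only one of the two criteria is met; inactive = mean below 60% and not all replicates reaching 60%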;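 note: luciferase light reporting Pax8 driven TPO promoter activity; plate controls were median of neutral control wells for no effect and mitoxantrone controls for full effect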
FN deposition inh: fibronectin deposition inhibition; AH1F fibroblasts, Alexa488-fibronectin deposition fluorescence, overnight; inhibition, % at 12.6 µM; hit rate 0.086% among 350,000; AID 743247;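 active = mean inhibition across replicates of 30% or more, regardless of how many single replicates reach that level; inconclusive = mean under 30% yet at least half of replicates reach 30%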;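 note: positive control wells lacked labelled fibronectin entirely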
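Assay system: AH1F fibroblasts / Quantity: 10000 cells per well / Medium: DMEM plus 2% serum, read in PBS / Reagent: labelled fibronectin 24 nM / Dosing: single dose, pinned / Times: 1 h cell attachment, overnight exposure to compound and label / Signal: fluorescence, ex 485 nm, em 525 nm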
PGC1a acetyl inh: PGC1a acetylation modulation, inhibitor mode; U2OS PGC1a acetylation, AlphaScreen anti-acetyl-lysine; with virally co-expressed GCN5 acetyltransferase; inhibition, % at 15.6 µM; hit rate 0.17% among 350,000; AID 651687;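 active = every replicate shows inhibition of at least 40%; inconclusive = mean inhibition at least 40% but some replicate below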;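 note: 0% = neutral control wells and 100% = positive control wells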
An asterisk follows results filed as active; i = inactive; ? = inconclusive; . = no result given; [ ] = dose if it differs, or a comment.

SMILES	EWS-Fli inh	FGF22 binding	Env fusion inh	PAX8 inh HTS	FN deposition inh	PGC1a acetyl inh
CNC[C@@H]1Oc2c(NS(=O)(=O)c3ccc(OC)cc3)cccc2C(=O)N([C@H](C)CO)C[C@H]1C	.	.	-5[16.7 µM]	-15	.	-2
C[C@H](CO)N1C[C@H](C)[C@H](CN(C)S(=O)(=O)c2ccc(Cl)cc2)OCCCC[C@H](C)Oc2ccc(NC(=O)Cc3ccccc3)cc2C1=O	8	0	21[16.7 µM]	?	.	9
CS(=O)(=O)N1CC(=O)N2[C@@H](CO)[C@H](c3ccc(C#CCc4ccccc4)cc3)[C@@H]2C1	0	1	.	-21	.	-1
CN(C)CC(=O)Nc1ccc2c(c1)[C@H]1C[C@H](CC(=O)NCc3cccc(F)c3)O[C@H](CO)[C@H]1O2	-4	0	3[16.7 µM]	9	.	7
Nc1cc([N+](=O)[O-])ccc1O	0	0	16	-8	5	.
CCCNC(=O)N1C[C@H](O)COC[C@@H]2O[C@@H](CC(=O)NCc3ccncn3)CC[C@H]21	3	0	12[16.7 µM]	4	-11	-6
COc1ccc(S(=O)(=O)Nc2ccc3c(c2)CC(=O)N([C@@H](C)CO)C[C@H](C)[C@H](CN(C)S(=O)(=O)c2ccc(C)cc2)O3)cc1	-16	0	96*[16.7 µM]	72*	.	4
CCCC#Cc1ccc2c(c1)O[C@@H](CN(C)S(=O)(=O)c1cccc(F)c1)[C@@H](C)CN([C@H](C)CO)S2(=O)=O	26	0	64*[16.7 µM]	.	.	10
COCCn1c(C)cc(C(=O)CSc2nnnn2C2CCCC2)c1C	82*	0	60*	39	-3	.
CCCS(=O)(=O)N1CCN(Cc2c[nH]c3ccccc23)CC1	13	43*	21	26	6	-6
Cc1ccc(-c2ccc3c(c2)O[C@@H](CN(C)C(=O)Nc2ccc(C(F)(F)F)cc2)[C@H](C)CN([C@H](C)CO)S3(=O)=O)cc1	25	0	37[16.7 µM]	.	2	5
CN(C)C(=O)[C@@H]1[C@@H](CO)[C@@H]2Cn3c(ccc(-c4ccc(F)cc4)c3=O)[C@@H]2N1C(=O)c1ccccn1	0	0	.	-11	.	.
Cc1ccc(N2C(=O)N3[C@H](c4ccc(F)cc4)[C@@H]4C(=O)N(C5CCCCC5)C(=O)[C@@H]4[C@]3(Cc3ccccc3)C2=O)cc1	3	1	56*	17	-1	.
O=C(NC1CCCCC1)N1CC(=O)N2[C@H](CO)[C@H](c3ccc(/C=C/c4ccccc4)cc3)[C@@H]2C1	7	.	.	1	10	-2
N#C/C(=C\C=C\c1ccccc1)C(=O)Nc1ccccc1	8	44*	-10	-10	9	.
C[C@H]1CCCCO[C@H](CN(C)Cc2ccc(C(=O)O)cc2)[C@@H](C)CN([C@@H](C)CO)C(=O)c2cc(NC(=O)CCC(F)(F)F)ccc2O1	-7	0	-2[16.7 µM]	.	.	-1
Cc1cccc(C)c1OCC(=O)Nn1c(=O)[nH]c2ccccc2c1=O	-6	43*	-28	15	0	.
COc1ccc2c(COC(=O)CC3Sc4ccccc4NC3=O)cc(=O)oc2c1 (centres undefined)	-22	44*	6	-11	6	.
CCOc1ccc(-n2c(-c3ccccc3)c[n+]3c2CCC3)cc1	30	0	30	82*	4	-9
CCC(C)N1CCN(C(=O)C2CCN(S(=O)(=O)c3c(C)noc3/C=C/c3ccco3)CC2)CC1 (centres undefined)	8	0	-8	70*	0	0
CC(=O)OC1CCC2(C)C(CCC3C4CC=C(C(C)=O)C4(C)OC(=O)CC32)C1 (centres undefined)	15	-1	1	100*	.	-4
CC(C)(C)OC(=O)NCCCC[C@H](NC(=O)c1nc[nH]c1C(=O)N[C@@H](CCCCNC(=O)OC(C)(C)C)C(=O)OC(C)(C)C)C(=O)OC(C)(C)C	17	0	5	76*	16	-6
COc1ccccc1NC(=O)N1CC(=O)N2[C@H](CO)[C@@H](c3ccc(C#CC(C)C)cc3)[C@H]2C1	0	0	.	21	-9	3
CO[C@H]1CN(C)C(=O)c2cc(NC(C)=O)ccc2OC[C@@H](C)N(C(=O)c2ccc(F)cc2)C[C@@H]1C	-1	1	-6[16.7 µM]	.	-18	9
C[C@@H]1CN([C@@H](C)CO)C(=O)c2cc(NC(=O)Nc3cccc4ccccc34)ccc2O[C@@H]1CN(C)Cc1ccc(Oc2ccccc2)cc1	8	0	-19[16.7 µM]	.	.	-11
SMILES	EWS-Fli inh	FGF22 binding	Env fusion inh	PAX8 inh HTS	FN deposition inh	PGC1a acetyl inh
O=C(O)c1cccc(COc2ccc(CO)cc2Cl)c1	89*	0	.	.	.	9
COc1ccc2c3c(n(C)c2c1)[C@H](CO)N(C(C)=O)CC31CCN(S(=O)(=O)c2ccccc2)CC1	-7	0	.	.	.	-4
CC1Oc2ccccc2N(CC(=O)NCc2ccc3c(c2)OCO3)C1=O (centres undefined)	-58	43*	-19	-48	7	.
CCNC1CCC(Nc2ccnc3cc(Cl)ccc23)CC1 (centres undefined)	4	0	74*	19	7	2
Cc1ccc(S(=O)(=O)N(C)C[C@H]2Oc3c(NC(=O)c4cc(C)nn4C)cccc3C(=O)N([C@H](C)CO)C[C@H]2C)cc1	1	0	-20[16.7 µM]	-49	.	-9
CCNC(=O)C[C@H]1CC[C@H](NC(=O)C2CCC2)[C@@H](CO)O1	-10	0	-5[16.7 µM]	.	-7	1
C[C@@H]1CCCCO[C@H](CN(C)C(=O)Cc2ccccc2)[C@@H](C)CN([C@@H](C)CO)C(=O)c2cc(NC(=O)Nc3ccc(C(F)(F)F)cc3)ccc2O1	-7	-1	62*[16.7 µM]	79*	.	.
CNC[C@H]1Oc2c(NS(=O)(=O)c3c(C)noc3C)cccc2C(=O)N([C@@H](C)CO)C[C@H]1C	4	1	.	.	-5	11
O=C(C[C@@H]1C[C@@H]2c3cc(NS(=O)(=O)c4ccc(F)cc4)ccc3O[C@@H]2[C@H](CO)O1)NCc1ccc(Oc2ccccc2)cc1	25	0	39[16.7 µM]	56	4	-1
COc1ccc(S(=O)(=O)Nc2ccc3c(c2)C(=O)N([C@@H](C)CO)C[C@H](C)[C@@H](CN(C)C(=O)Nc2ccc(C(F)(F)F)cc2)OCCCC[C@@H](C)O3)cc1	5	1	9[16.7 µM]	84*	-8	-10
CC[C@@]12C(=O)N(c3cccc(Br)c3)C(=O)N1[C@H](c1cccc(C)c1)[C@@H]1C(=O)N(Cc3ccccc3)C(=O)[C@@H]12	7	.	65*	-12	7	-12
Cc1ccc(NC(=O)N2CCc3ccccc32)cc1	.	.	i	-102	-1	2
C[C@@H]1CN([C@@H](C)CO)C(=O)c2cc(NC(=O)Nc3ccc4c(c3)OCO4)ccc2O[C@@H]1CN(C)S(=O)(=O)c1ccc(Cl)cc1	-8	0	-33[16.7 µM]	.	1	-12
C[C@H](CO)N1C[C@H](C)[C@@H](CN(C)Cc2ccc3c(c2)OCO3)OCCCC[C@H](C)Oc2ccc(NC(=O)CCCN(C)C)cc2C1=O	-3	0	14[16.7 µM]	-1	.	4
C[C@@H]1CN([C@@H](C)CO)C(=O)c2cc(NS(=O)(=O)c3ccc(Cl)cc3)ccc2O[C@@H](C)CCCCO[C@@H]1CN(C)C(=O)Nc1ccc(C(F)(F)F)cc1	8	0	10[16.7 µM]	22	.	9
O=C(C[C@H]1C[C@H]2c3cc(NC(=O)C4CCOCC4)ccc3O[C@H]2[C@@H](CO)O1)NCc1cccnc1	1	0	5[16.7 µM]	-2	8	5
COc1ccc(NC(=O)C2=CC(c3cccs3)=NS(=O)(=O)N2C)cc1	1	0	89*	25	-4	6
Cc1ccccc1OCc1csc(N)n1	-13	43*	-18	16	3	.
COc1cc(OC)c2c(-c3cccc(-c4cccc(C)c4)c3)cc(=O)oc2c1	54*	0	24	27	.	-60
CCCN(CCC)CCCNC(=O)C1c2cc(OC)c(OC)cc2C(=O)N(C)C1c1cccs1 (centres undefined)	.	.	-14	.	-3	0
